For one assay, the target named is CK2α catalytic subunit (Homo sapiens, UniProt P68400). Kind of assay: In vitro phosphorylation assay of CK2α with peptide substrate RRRADDSDDDDD
The class given is biochemical. The essentials:
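Activity is expressed as % of no-peptide control, as the mean of at least three independent experiments. Full-length murine NBD1ΔF508 (389–673) tests were run at 350 μM ATP.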

A further assay relates to CK2 holoenzyme. Kind of assay: CK2 holoenzyme activity towards protein and peptide substrates. The class given is biochemical, human. To be noted: results not shown. The essentials:
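Recombinant human CK2α and CK2β expressed in E. coli; holoenzyme formed by pre-incubating CK2α with 10-fold molar excess of CK2β. Radiolabel incorporation was measured; at least three independent experiments were averaged.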

CK2α catalytic subunit, sequence (P68400 whole entry): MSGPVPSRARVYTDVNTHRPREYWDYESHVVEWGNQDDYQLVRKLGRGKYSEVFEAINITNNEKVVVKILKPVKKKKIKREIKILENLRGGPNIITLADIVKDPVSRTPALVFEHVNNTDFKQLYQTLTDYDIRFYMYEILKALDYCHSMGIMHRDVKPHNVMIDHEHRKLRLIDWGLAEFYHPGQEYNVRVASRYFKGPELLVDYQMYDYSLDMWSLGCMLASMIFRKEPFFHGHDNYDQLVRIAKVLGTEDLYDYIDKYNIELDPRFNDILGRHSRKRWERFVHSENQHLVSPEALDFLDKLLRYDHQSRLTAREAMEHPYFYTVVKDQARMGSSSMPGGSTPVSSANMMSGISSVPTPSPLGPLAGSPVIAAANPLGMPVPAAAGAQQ

B1: NBD1ΔF508: purified ΔF508 mutated recombinant murine NBD1 (nucleotide-binding domain 1 of CFTR; sequence 389–673) (protein)
chain: TTGIIMENVTAFWEEGFGELLEKVQQSNGDRKHSSDENNVSFSHLCLVGNPVLKNINLNIEKGEMLAITGSTGSGKTSLLMLILGELEASEGIIKHSGRVSFCSQFSWIMPGTIKENIIGVSYDEYRYKSVVKACQLQQDITKFAEQDNTVLGEGGVTLSGGQRARISLARAVYKDADLYLLDSPFGYLDVFTEEQVFESCVCKLMANKTRILVTSKMEHLRKADKILILHQGSSYFYGTFSELQSLRPDFSSKLMGYDTFDQFTEERRSSILTETLRRFSVDD
For the molecule B1, the “effect on inhibition of CK2α by the ΔF508 peptide” value with CK2α catalytic subunit (50 μM NBD1ΔF508, 350 μM ATP) was “abrogates the inhibitory efficacy of the ΔF508 peptide”. The “inhibition of CK2α by the full-length protein” value with CK2α catalytic subunit (concentration raised up to 20 μM, results not shown) is listed as “no significant inhibition”. Also, the “effect on CK2 holoenzyme” value in the assay with CK2 holoenzyme is listed as “no appreciable effect”.

The record behind these values is PMC3026963 (The Biochemical journal, 2010).
